Measured values as given in ChEMBL document CHEMBL5338819, “Tuning the Metabolic Stability of Visual Cycle Modulators through Modification of an RPE65 Recognition Motif” (J Med Chem, 2023).
Activity calls are given as the source filed them. The calls are words filed in the database; no cut-off is given here.

Columns and labels:
[1] = Drug concentration in C57BL/6J mouse serum assessed as emixustat concentration at 10 mg/kg,ip administrated and measured after 1 hr by HPLC-MS analysis; format: ADME, organism-based; settings: in vivo, read-out: Ct
[2] = Drug concentration in mouse aorta by HPLC analysis; format: ADME, tissue-based; settings: in vitro, read-out: Drug uptake
[3] = Intrinsic clearance in mouse liver microsomes measured upto 60 mins in presence of NADPH by HPLC analysis; format: ADME, Microsome; settings: 1 h
[4] = Drug concentration in C57BL/6J mouse serum assessed as emixustat concentration at 10 mg/kg,ip administrated and measured after 4 hr by HPLC-MS analysis; format: ADME, organism-based; settings: in vivo, read-out: Ct
[5] = Metabolic stability in mouse liver microsomes assessed as CYP450-mediated metabolism by measuring initial velocity at 50 uM measured upto 60 mins in presence of NADPH by HPLC analysis; format: ADME, Microsome; settings: 1 h
[6] = Drug metabolism in mouse aorta assessed as VAP-1 mediated oxidative deaminated product formation by measuring ACU-5201 metabolite concentration and measured after 4 hr by HPLC analysis; format: ADME, tissue-based
[7] = Drug concentration in C57BL/6J mouse eye assessed as emixustat concentration per eye at 10 mg/kg,ip administrated and measured after 24 hr by HPLC-MS analysis; format: ADME, organism-based; settings: in vivo
[8] = Drug metabolism in mouse aorta assessed as VAP-1 mediated oxidative deaminated product formation by measuring ACU-5201 metabolite concentration by HPLC analysis; format: ADME, tissue-based
[9] = molecular target: T1, Retinoid isomerohydrolase (Mus musculus) (UniProt Q91ZQ5); experiment: In vivo inhibition of RPE65 in BALB/cJ mouse eye by measuring retinyl ester level per eye at 10 mg/kg,ip administrated and measured after 4 hrs of dark adaptation by HPLC analysis; format: functional, organism-based
T1 sequence (whole entry): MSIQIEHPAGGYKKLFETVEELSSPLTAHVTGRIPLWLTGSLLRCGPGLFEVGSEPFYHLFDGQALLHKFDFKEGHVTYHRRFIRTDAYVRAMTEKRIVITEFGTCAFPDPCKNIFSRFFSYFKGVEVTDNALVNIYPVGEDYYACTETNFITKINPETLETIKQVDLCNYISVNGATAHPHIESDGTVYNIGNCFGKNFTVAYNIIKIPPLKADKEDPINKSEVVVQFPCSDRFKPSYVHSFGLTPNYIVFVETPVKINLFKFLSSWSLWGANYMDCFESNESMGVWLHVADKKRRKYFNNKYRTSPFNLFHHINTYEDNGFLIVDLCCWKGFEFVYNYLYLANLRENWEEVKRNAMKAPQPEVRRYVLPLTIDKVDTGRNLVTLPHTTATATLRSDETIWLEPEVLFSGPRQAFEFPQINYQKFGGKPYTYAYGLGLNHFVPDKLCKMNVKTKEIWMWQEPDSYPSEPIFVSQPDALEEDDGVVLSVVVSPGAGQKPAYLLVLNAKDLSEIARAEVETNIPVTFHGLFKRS

[10] = molecular target: Retinoid isomerohydrolase (Bos taurus, UniProt Q28175); experiment: Inhibition of RPE65 in bovine microsomes assessed as reduction on 11-cis-retinol production incubated for 1 hr by HPLC analysis; parameters: species or system Microsome
[11] = molecular target: T1, Retinoid isomerohydrolase (Mus musculus); experiment: In vivo inhibition of RPE65 in BALB/cJ mouse eye by measuring 11-cis-retinal level per eye at 10 mg/kg,ip administrated by HPLC analysis; format: functional, organism-based
[12] = Drug concentration in C57BL/6J mouse serum at 10 mg/kg,ip administrated and measured after 1 hr by HPLC-MS analysis; format: ADME, organism-based; settings: read-out: Ct
[13] = Metabolic stability in mouse liver microsomes assessed as CYP450-mediated metabolism by measuring initial velocity at 15 uM measured upto 60 mins in presence of NADPH by HPLC analysis; format: ADME, Microsome; settings: 1 h
[14] = Drug metabolism in mouse aorta assessed as VAP-1 mediated oxidative deaminated product formation by measuring ACU-5201 metabolite concentration and measured after 1 hr by HPLC analysis; format: ADME, tissue-based
[15] = Metabolic stability in mouse liver microsomes assessed as CYP450-mediated metabolism by measuring initial velocity at 200 uM measured upto 60 mins in presence of NADPH by HPLC analysis; format: ADME, Microsome; settings: 1 h
[16] = Metabolic stability in mouse liver microsomes assessed as CYP450-mediated metabolism by measuring Km measured upto 60 mins in presence of NADPH by Michaelis-Menten based HPLC analysis; format: ADME, Microsome; settings: 1 h
[17] = molecular target: T1, Retinoid isomerohydrolase (Mus musculus); experiment: In vivo inhibition of RPE65 in BALB/cJ mouse eye by measuring 11-cis-retinal level per eye at 10 mg/kg,ip administrated and measured after 4 hrs of dark adaptation by HPLC analysis; format: functional, organism-based
[18] = Drug concentration in C57BL/6J mouse eye assessed per eye at 10 mg/kg,ip administrated and measured after 4 hr by HPLC-MS analysis; format: ADME, organism-based; settings: in vivo
[19] = Drug concentration in mouse aorta measured after 1 hr by HPLC analysis; format: ADME, tissue-based; settings: read-out: Drug uptake
[20] = molecular target: T1, Retinoid isomerohydrolase (Mus musculus); experiment: In vivo inhibition of RPE65 in BALB/cJ mouse eye by measuring 11-cis-retinal level per eye at 10 mg/kg,ip administrated and measured after 24 hrs of dark adaptation by HPLC analysis; format: functional, organism-based
[21] = Drug concentration in mouse aorta measured after 4 hr by HPLC analysis; format: ADME, tissue-based; settings: read-out: Drug uptake
[22] = Drug concentration in C57BL/6J mouse eye assessed per eye at 10 mg/kg,ip administrated and measured after 24 hr by HPLC-MS analysis; format: ADME, organism-based; settings: in vivo
[23] = Metabolic stability in mouse liver microsomes assessed as CYP450-mediated metabolism by measuring initial velocity at 100 uM measured upto 60 mins in presence of NADPH by HPLC analysis; format: ADME, Microsome; settings: 1 h
[24] = molecular target: T1, Retinoid isomerohydrolase (Mus musculus); experiment: In vivo inhibition of RPE65 in BALB/cJ mouse eye by measuring retinyl ester level per eye at 10 mg/kg,ip administrated by HPLC analysis; format: functional, organism-based
[25] = molecular target: T1, Retinoid isomerohydrolase (Mus musculus); experiment: In vivo inhibition of RPE65 in BALB/cJ mouse eye by measuring retinyl ester level per eye at 10 mg/kg,ip administrated and measured after 24 hrs of dark adaptation by HPLC analysis; format: functional, organism-based
[26] = Metabolic stability in mouse liver microsomes assessed as CYP450-mediated metabolism by measuring initial velocity at 25 uM measured upto 60 mins in presence of NADPH by HPLC analysis; format: ADME, Microsome; settings: 1 h
[27] = Metabolic stability in mouse liver microsomes assessed as CYP450-mediated metabolism by measuring Vmax measured upto 60 mins in presence of NADPH by Michaelis-Menten based HPLC analysis; format: ADME, Microsome; settings: 1 h
[28] = molecular target: Retinoid isomerohydrolase (Bos taurus) (UniProt Q28175); experiment: Inhibition of RPE65 in bovine microsomes assessed as fold decrease in 11-cis-retinol production at 0.02 to 10 uM incubated for 1 hr by HPLC analysis; settings: Microsome, dose 0.02-10 µM
How it was run: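 Bovine RPE microsomes in 10 mM BTP pH 7.4 with 1% BSA, 5 mM pyrophosphate and 16.4 µM apo-CRALBP (His-tagged, E. coli-expressed, Ni-purified). Amine in DMF, 0–10 µM final, was preincubated 2 min. All-trans-retinol was added, then 1 h at 37 °C in the dark. Reaction was quenched with methanol and extracted with hexane. 11-cis-retinol was quantified by normal-phase HPLC.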

[29] = molecular target: Retinoid isomerohydrolase (Bos taurus) (UniProt Q28175); experiment: Inhibition of RPE65 in bovine microsomes assessed as reduction on 11-cis-retinol production at 0.5 to 50 uM incubated for 1 hr by HPLC analysis; settings: Microsome, dose 0.5-50 µM

Chain of Retinoid isomerohydrolase (Bos taurus) (Q28175 2-533 limits assumed): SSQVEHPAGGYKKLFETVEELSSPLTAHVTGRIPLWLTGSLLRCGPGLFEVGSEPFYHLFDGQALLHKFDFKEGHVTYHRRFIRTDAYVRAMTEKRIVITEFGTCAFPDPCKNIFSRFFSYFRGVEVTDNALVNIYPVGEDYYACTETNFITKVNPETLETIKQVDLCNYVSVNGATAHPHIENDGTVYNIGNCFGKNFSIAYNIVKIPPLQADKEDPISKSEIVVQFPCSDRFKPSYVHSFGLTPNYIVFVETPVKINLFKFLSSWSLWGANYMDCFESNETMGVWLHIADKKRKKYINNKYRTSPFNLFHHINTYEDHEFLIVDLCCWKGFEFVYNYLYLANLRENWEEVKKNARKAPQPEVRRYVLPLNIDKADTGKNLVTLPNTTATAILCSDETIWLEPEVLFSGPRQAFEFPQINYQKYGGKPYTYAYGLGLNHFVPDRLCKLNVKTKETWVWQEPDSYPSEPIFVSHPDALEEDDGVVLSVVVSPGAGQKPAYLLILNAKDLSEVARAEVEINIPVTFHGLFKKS
Chain of Retinoid isomerohydrolase (Q28175 whole entry): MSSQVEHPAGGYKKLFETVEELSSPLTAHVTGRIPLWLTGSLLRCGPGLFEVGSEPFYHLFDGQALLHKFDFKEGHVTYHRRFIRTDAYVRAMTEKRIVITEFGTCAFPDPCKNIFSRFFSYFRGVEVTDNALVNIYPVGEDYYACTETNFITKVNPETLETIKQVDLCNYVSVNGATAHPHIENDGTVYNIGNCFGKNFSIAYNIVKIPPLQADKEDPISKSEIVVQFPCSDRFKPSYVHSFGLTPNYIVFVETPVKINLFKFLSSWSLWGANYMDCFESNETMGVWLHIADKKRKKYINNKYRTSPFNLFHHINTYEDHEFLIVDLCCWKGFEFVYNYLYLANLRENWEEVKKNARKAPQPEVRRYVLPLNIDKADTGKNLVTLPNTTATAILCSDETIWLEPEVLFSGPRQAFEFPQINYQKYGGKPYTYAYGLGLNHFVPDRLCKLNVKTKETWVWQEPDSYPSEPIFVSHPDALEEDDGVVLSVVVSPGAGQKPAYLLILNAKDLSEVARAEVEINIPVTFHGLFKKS

Structure (SMILES)	Activity [9] [pmol]	IC50 ([10]; read-out: IC50) [nM]	Activity [11] [pmol]	Activity [17] [pmol]	Activity [20] [pmol]	Activity [24] [pmol]	Activity [25] [pmol]	IC50 [10]	inhibition [29]	other results
CNCCC(O)c1cccc(OCC2CCCCC2)c1 (configuration not stated)	396	290	13.8	22.5	202	297	215			concentration [1]: 0.0523 µM; concentration [2]: 100 µM; CLH [3]: 30700 µL/min/mg; concentration [4]: 0.0795 µM; V0 [5]: 64.21 pmol/min; Drug metabolism [6]: 3.76 µM; Ct [7]: 1.329 pmol; Drug metabolism [8]: 0 µM; concentration at 1 h [12]: 0.75 µM; V0 [13]: 23.38 pmol/min; Drug metabolism [14]: 0.48 µM; V0 [15]: 97.45 pmol/min; Km [16]: 0.039 µM; Ct [18]: 7.609 pmol; concentration at 1 h [19]: 101 µM; concentration at 4 h [21]: 89.1 µM; Ct [22]: 0 pmol; V0 [23]: 89.82 pmol/min; V0 [26]: 54.17 pmol/min; Vmax [27]: 119.5 pmol/min
CC(CCN)c1cccc(OCC2CCCCC2)c1 (configuration not stated)	436		25.6	94.4	370	292	124			fold change (FC) [28]: 4
NCCc1cccc(OCC2CCCCC2)c1	89.5		16	393	406	254	65			
NC(CCO)c1cccc(OCC2CCCCC2)c1 (configuration not stated)								Not Active	inactive	
NCCC(O)c1ccc(OCC2CCCCC2)cc1 (configuration not stated)		8080								
CC(CN)Cc1ccc(F)c(OCC2CCCCC2)c1 (configuration not stated)	101		23.5	413	398	260	123	Not Active		
NC(CO)Cc1ccc(OCC2CCCCC2)cc1 (configuration not stated)								Not Active	inactive	
NCCCc1cccc(OCC2CCCCC2)c1										fold change (FC) [28]: 8
NC(CO)Cc1cccc(OCC2CCCCC2)c1 (configuration not stated)								Not Active	inactive	
CC(CN)Cc1cccc(OCC2CCCCC2)c1 (configuration not stated)	112	390	17.4	323	254	256	85.6			
